Results taken from ChEMBL document CHEMBL1649503, “Alkoxyalkyl esters of 9-(s)-(3-hydroxy-2-phosphonomethoxypropyl) adenine are potent and selective inhibitors of hepatitis B virus (HBV) replication in vitro and in HBV transgenic mice in vivo” (Antimicrob Agents Chemother, 2009).

Assays:
[1] = test system: Hepatitis B virus; assay: Antiviral activity against HBV infected in human HepG2(2.2.15) cells assessed as decrease in extracellular viral DNA level after 24 hrs by blot hybridization assay; type: functional, organism-based; conditions: HepG2 2.2.15, 24 h
How it was run: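 Confluent 2.2.15 cells in RPMI 1640 with 2% FBS got nine consecutive daily doses, with medium replaced daily with drug-containing medium. Six wells per concentration over two replicate plates. Cells were pelleted from the medium, which was kept at 4°C and not frozen. Extracellular HBV DNA was quantified by blot hybridization 24 h after the last dose.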

[2] = test system: Hepatitis B virus; assay: Antiviral activity against HBV harboring RNA polymerase N236T mutant gene infected in human HuH7 cells assessed as decrease in viral transient transfection […]; type: functional, organism-based; conditions: Huh-7
How it was run: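 Lamivudine- and adefovir-resistant HBV mutants introduced into Huh7 cells by transient transfection. Compounds were tested in a 5-day assay.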

[3] = test system: HepG2; assay: Drug metabolism in human HepG2 cells assessed as unidentified metabolite uptake at 10 uM after 24 hrs; type: ADME, cell-based; conditions: hepg2, 24 h
How it was run: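 Nearly confluent HepG2 flasks got 14C-labeled drug (final 10 µM, 50 mCi/mmol) for 24 h. Cells were washed with cold PBS, lysed in water by two freeze-thaw cycles and sonication, then extracted with cold TCA (8% final) and centrifuged at 4°C. Supernatant was counted and analyzed by SAX ion-exchange HPLC, with metabolites assigned by retention versus reference standards.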

[4] = test system: HepG2; assay: Drug metabolism in human HepG2 cells assessed as unidentified metabolite uptake at 10 uM after 48 hrs; type: ADME, cell-based; conditions: hepg2, 48 h
[5] = test system: HepG2; assay: Drug metabolism in human HepG2 cells assessed as HPMPA uptake at 10 uM after 48 hrs; type: ADME, cell-based; conditions: hepg2, 48 h
[6] = Tmax in Swiss-Webster mouse plasma at 10 mg/kg, po after 24 hrs; type: ADME, organism-based; set-up: dose 10 mg/kg, route oral
How it was run: (§1)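 Female Swiss-Webster mice (about 25 g) got one 10 mg/kg dose of the 8-14C-labeled ester (50 mCi/mmol) in 0.7% saline, by oral gavage or intraperitoneal injection. Blood was taken at 1, 3, 6, 12 and 24 h. Liver, spleen, kidney, lung, heart and brain were excised, washed and weighed. Drug plus metabolites were measured by liquid scintillation as µM plasma equivalents or nmol/g tissue. Each time point is the mean of three replicates.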

[7] = Tmax in Swiss-Webster mouse kidney at 10 mg/kg, po after 24 hrs; type: ADME, organism-based; set-up: dose 10 mg/kg, route oral
How it was run: (§2)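 Female Swiss-Webster mice (about 25 g) each got a single 10 mg/kg dose of the 14C-labeled (8-14C) ester (50 mCi/mmol) in 0.7% saline, by oral gavage or ip injection. Blood was taken at 1, 3, 6, 12 and 24 h, and liver, spleen, kidney, lung, heart and brain were excised, washed and weighed. Radioactivity was measured by scintillation counting as µM plasma equivalents or nmol/g tissue, mean of three per time point.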

[8] = Tmax in Swiss-Webster mouse heart at 10 mg/kg, po after 24 hrs; type: ADME, organism-based; set-up: dose 10 mg/kg, route oral; how it was run: as §2
[9] = test system: Lung; assay: Cmax in Swiss-Webster mouse lung assessed per gram of tissue at 10 mg/kg, po after 24 hrs; type: ADME, organism-based; set-up: dose 10 mg/kg, route oral; conditions: in vivo; how it was run: as §2
[10] = test system: Heart; assay: Cmax in Swiss-Webster mouse heart assessed per gram of tissue at 10 mg/kg, po after 24 hrs; type: ADME, organism-based; set-up: dose 10 mg/kg, route oral; conditions: in vivo; how it was run: as §2
[11] = test system: Brain; assay: Cmax in Swiss-Webster mouse brain assessed per gram of tissue at 10 mg/kg, po after 24 hrs; type: ADME, organism-based; set-up: dose 10 mg/kg, route oral; conditions: in vivo; how it was run: as §2
[12] = test system: Kidney; assay: AUC in Swiss-Webster mouse kidney assessed per gram of tissue at 10 mg/kg, po after 24 hrs; type: ADME, organism-based; set-up: time < 24 hr, dose 10 mg/kg, route oral; conditions: in vivo; how it was run: as §2
[13] = Tmax in Swiss-Webster mouse liver at 10 mg/kg, ip after 24 hrs; type: ADME, organism-based; set-up: dose 10 mg/kg, route intraperitoneal; how it was run: as §2
[14] = Tmax in Swiss-Webster mouse kidney at 10 mg/kg, ip after 24 hrs; type: ADME, organism-based; set-up: dose 10 mg/kg, route intraperitoneal; how it was run: as §2
[15] = Tmax in Swiss-Webster mouse spleen at 10 mg/kg, ip after 24 hrs; type: ADME, organism-based; set-up: dose 10 mg/kg, route intraperitoneal; how it was run: as §1
[16] = Tmax in Swiss-Webster mouse heart at 10 mg/kg, ip after 24 hrs; type: ADME, organism-based; set-up: dose 10 mg/kg, route intraperitoneal; how it was run: as §2
[17] = Tmax in Swiss-Webster mouse brain at 10 mg/kg, ip after 24 hrs; type: ADME, organism-based; set-up: dose 10 mg/kg, route intraperitoneal; how it was run: as §2
[18] = Cmax in Swiss-Webster mouse plasma assessed per gram of tissue at 10 mg/kg, ip after 24 hrs; type: ADME, organism-based; set-up: dose 10 mg/kg, route intraperitoneal; how it was run: as §2
[19] = test system: Spleen; assay: Cmax in Swiss-Webster mouse spleen assessed per gram of tissue at 10 mg/kg, ip after 24 hrs; type: ADME, organism-based; set-up: dose 10 mg/kg, route intraperitoneal; conditions: in vivo; how it was run: as §2
[20] = test system: Lung; assay: AUC in Swiss-Webster mouse lung assessed per gram of tissue at 10 mg/kg, ip after 24 hrs; type: ADME, organism-based; set-up: time < 24 hr, dose 10 mg/kg, route intraperitoneal; conditions: in vivo; how it was run: as §2
[21] = test system: Heart; assay: AUC in Swiss-Webster mouse heart assessed per gram of tissue at 10 mg/kg, ip after 24 hrs; type: ADME, organism-based; set-up: time < 24 hr, dose 10 mg/kg, route intraperitoneal; conditions: in vivo; how it was run: as §2
[22] = test system: Brain; assay: AUC in Swiss-Webster mouse brain assessed per gram of tissue at 10 mg/kg, ip after 24 hrs; type: ADME, organism-based; set-up: time < 24 hr, dose 10 mg/kg, route intraperitoneal; conditions: in vivo; how it was run: as §2
[23] = Oral bioavailability in Swiss-Webster mouse at 10 mg/kg after 24 hrs; type: ADME, organism-based; conditions: in vivo
How it was run: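 Same single 10 mg/kg 14C-labeled dose (50 mCi/mmol, 0.7% saline) given to female Swiss-Webster mice orally or ip. Plasma sampled 1–24 h and counted by liquid scintillation. Relative oral bioavailability came from AUCs of drug plus metabolites, computed as printed: […].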

[24] = test system: Mus musculus; assay: Toxicity in transgenic mouse at 10 mg/kg, po assessed as mortality after 7 days; type: organism-based; set-up: dose 10 mg/kg, route oral; conditions: in vivo, 168 h
[25] = test system: Mus musculus; assay: Toxicity in transgenic mouse at 10 mg/kg, po assessed as morbidity after 7 days; type: organism-based; set-up: dose 10 mg/kg, route oral; conditions: in vivo, 168 h
[26] = test system: Mus musculus; assay: Toxicity in transgenic mouse at 30 to 100 mg/kg, po assessed as morbidity after 7 days; type: organism-based; set-up: dose 30-100 mg/kg, route oral; conditions: in vivo, 168 h
[27] = test system: Hepatitis B virus; assay: Antiviral activity against HBV harboring RNA polymerase M204V mutant gene infected in human HuH7 cells assessed as decrease in viral transient transfection after 5 days; conditions: Huh-7, 5 days
[28] = test system: Hepatitis B virus; assay: Antiviral activity against HBV harboring RNA polymerase M204I mutant gene infected in human HuH7 cells assessed as decrease in viral transient transfection after 5 days; conditions: Huh-7, 5 days

## CCCCCCCCCCCCCCCCOCCCOP(=O)(O)CO[C@H](CO)Cn1cnc2c(N)ncnc21
[1]
  EC50: 188 nM
  EC90: 616 nM
[2]
  EC50: > 100 µM
  EC90: > 100 µM
[3]
  Drug uptake: 596 pmol
[4]
  Drug uptake: 402 pmol
[5]
  Drug uptake: 393 pmol
[6]
  Tmax: 1 h
[7]
  Tmax: 3 h
[8]
  Tmax: 1 h
[9]
  Cmax: 2.89 nmol/g
[10]
  Cmax: 0.2 nmol/g
[11]
  Cmax: 0.07 nmol/g
[12]
  AUC: 68.8 nmol·h/g
[13]
  Tmax: 1 h
[14]
  Tmax: 1 h
[15]
  Tmax: 1 h
[16]
  Tmax: 1 h
[17]
  Tmax: 1 h
[18]
  Cmax: 2230 nM
[19]
  Cmax: 1.58 nmol/g
[20]
  AUC: 21.5 nmol·h/g
[21]
  AUC: 3.8 nmol·h/g
[22]
  AUC: 0.98 nmol·h/g
[23]
  bioavailability: 64%
[24]
  Activity: Non-toxic
[25]
  Activity: Non-toxic
[26]
  Activity: Toxic
[27]
  EC50: 900 nM
  EC90: 3.2 µM
[28]
  EC50: 1200 nM
  EC90: 4 µM
